This note sets out measurements from ChEMBL document CHEMBL4715860 (J Med Chem, 2020).

The nature of data set [1]: Elimination half life in C57BL/6J mouse plasma at 25 mg/kg, po administered as single dose by mass spectrometry based UHPLC analysis. It counts as ADME, organism-based. As to conditions: read-out: beta t1/2 (converted). The gist of the method:
(§1)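 One oral dose of 25 mg/kg to female C57BL/6J mice. Plasma and brain concentrations followed over time, n = 3 per time point (mean).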

Data set [2] in a line: Cmax in C57BL/6J mouse plasma at 25 mg/kg, po administered as single dose by mass spectrometry based UHPLC analysis. Type of data set: ADME, organism-based. Also on record: route oral, dose 25 mg/kg. A digest of the protocol:
as §1

Data set [3] in a line: Clearance in C57BL/6J mouse plasma at 10 mg/kg, po administered as single dose by mass spectrometry based UHPLC analysis. Type of data set: ADME, organism-based. A digest of the protocol:
(§2)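 Female C57BL/6J mice, one oral dose of 10 mg/kg in 20% Captisol; plasma and brain levels over time, n = 3 per time point (mean).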

Data set [4] is described as follows: AUC (0 to 8 hrs) in C57BL/6J mouse brain at 10 mg/kg, po administered once a day for 4 consecutive days by mass spectrometry based UHPLC analysis. It counts as ADME, organism-based. Also on record: route oral, time 4 day, dose 10 mg/kg. A digest of the protocol:
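Female C57BL/6J mice given 10 mg/kg p.o. in 20% Captisol once daily for 4 consecutive days. Plasma and brain sampled after the final dose on day 4, n = 3 per time point.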

The nature of data set [5]: AUC (0 to 8 hrs) in male Sprague-Dawley rat brain at 5 mg/kg, po. Type of data set: ADME, organism-based. Also on record: time < 8 hr, route oral, dose 5 mg/kg. The conditions noted are these: in vivo. The gist of the method:
(§3)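 Male Sprague Dawley rats, single oral dose of 5 mg/kg. Plasma and brain concentrations measured over 8 h, n = 3, mean ± SEM; AUC0−8 computed from the time course.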

Data set [6] deals with Mus musculus. The data set can be described thus: In vivo inhibition of PI3Kalpha C57BL/6J mouse assessed as increase in plasma insulin concentration at 25 mg/kg, po measured after 8 hrs by ELISA. Type of data set: functional, organism-based. A digest of the protocol:
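Female C57BL/6J mice given one oral dose (25 mg/kg); plasma insulin and glucose monitored over time, mean ± SEM.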
(In an ELISA, binding on a coated surface is turned into a signal by an enzyme label.)

Data set [7] in a line: Tmax in C57BL/6J mouse brain at 25 mg/kg, po administered as single dose by mass spectrometry based UHPLC analysis. Type of data set: ADME, organism-based. A digest of the protocol:
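Female C57BL/6J mice given a single oral dose of 25 mg/kg. Plasma and brain levels followed over time (n = 3 per time point, mean). Tmax is the time of maximal concentration.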

Data set [8] can be described thus: Metabolic stability in human hepatocytes assessed as parent compound remaining at 5 uM incubated for 3 hrs by LC-MS analysis. Type of data set: ADME, cell-based, Hepatocyte. As to conditions: read-out: Stabilty. A digest of the protocol:
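Cryopreserved primary hepatocytes in suspension (CD-1 mouse, Sprague-Dawley rat, Beagle dog, human). Compound diluted from 10 mM DMSO stock to 5 μM final. Sampled at 0, 15, 60, 90 and 180 min, protein precipitated with ACN plus internal standard, supernatant analysed by LC−MS. Run in duplicate. 7-ethoxycoumarin as positive control. Hepatocyte-free medium incubations as negative control.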

A short description of data set [9]: Tmax in C57BL/6J mouse plasma at 10 mg/kg, po administered as single dose by mass spectrometry based UHPLC analysis. Type of data set: ADME, organism-based. A digest of the protocol:
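Female C57BL/6J mice dosed orally at 10 mg/kg in 20% Captisol, either once or once daily for 4 days with sampling after the last dose on day 4. Plasma and brain concentrations followed over time. Tmax taken from at least 3 time points.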

Data set [10] can be described thus: Toxicity in Tsc1-GFAP knockout Balb/c mouse assessed as change in body weight at 50 mg/kg, po bid. It counts as organism-based. As to conditions: in vivo. A digest of the protocol: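 Tsc1GFAPCKO mice dosed orally from P21 at 10, 25, 50 mg/kg or 50 mg/kg bid. Body weight tracked during the survival study; mean ± SEM.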
Data set [11] in a line: AUC (0 to 8 hrs) in C57BL/6J mouse brain at 25 mg/kg, po administered as single dose by mass spectrometry based UHPLC analysis. Type of data set: ADME, organism-based. Further details: time < 8 hr, route oral, dose 25 mg/kg. The gist of the method: as §1
The target of data set [12] is T1, CYP1A1 (Homo sapiens, UniProt P04798).
T1 sequence (P04798 whole entry): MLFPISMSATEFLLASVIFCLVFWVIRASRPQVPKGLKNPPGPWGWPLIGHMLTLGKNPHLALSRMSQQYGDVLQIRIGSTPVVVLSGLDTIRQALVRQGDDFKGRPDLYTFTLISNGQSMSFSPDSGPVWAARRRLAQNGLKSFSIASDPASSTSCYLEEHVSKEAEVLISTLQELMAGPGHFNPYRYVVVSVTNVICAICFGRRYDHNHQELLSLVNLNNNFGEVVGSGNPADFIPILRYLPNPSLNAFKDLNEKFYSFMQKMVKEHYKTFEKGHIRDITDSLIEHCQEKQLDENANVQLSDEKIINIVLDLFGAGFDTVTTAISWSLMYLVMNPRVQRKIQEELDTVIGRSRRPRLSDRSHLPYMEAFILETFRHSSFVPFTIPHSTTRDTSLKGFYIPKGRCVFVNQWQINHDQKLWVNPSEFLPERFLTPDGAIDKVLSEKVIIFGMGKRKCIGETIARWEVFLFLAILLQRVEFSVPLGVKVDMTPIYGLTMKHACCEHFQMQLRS
The data set can be described thus: Drug metabolism assessed as human recombinant CYP1A1 expressed in baculovirus infected insect cells-mediated metabolism by measuring parent compound remaining at 1 uM incubated for 60 mins in presence of NADPH regenerating system by UHPLC based LC-MS analysis. It counts as ADME. The conditions noted are these: read-out: Stabilty.

For data set [13], the target named is T2, Serine/threonine-protein kinase mTOR (Homo sapiens, UniProt P42345). The data set can be described thus: Inhibition of alexa fluor 647-labeled kinase tracer 314 binding to recombinant human N-terminal GST-tagged mTOR (1360 to 2549 residues) expressed in baculovirus expression system measured after 60 mins by TR-FRET based LanthaScreen Eu kinase binding assay. For orientation: Time-resolved FRET reads energy transfer from a long-lived donor to a nearby acceptor.

The nature of data set [14]: AUC (0 to 8 hrs) in male Sprague-Dawley rat plasma at 5 mg/kg, po. Type of data set: ADME, organism-based. Further details: time < 8 hr, route oral, dose 5 mg/kg. A digest of the protocol: as §3
Data set [15] in a line: Intrinsic clearance in human hepatocytes assessed per million cells at 5 uM incubated for 3 hrs by LC-MS analysis. It counts as ADME, cell-based, Hepatocyte. As to conditions: read-out: CLH. The gist of the method:
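Cryopreserved primary hepatocytes in suspension from CD-1 mouse, Sprague-Dawley rat, Beagle dog and human. Compound at 5 μM final (from 10 mM DMSO stock). Samples taken at 0, 15, 60, 90 and 180 min and quenched with ACN plus internal standard. Parent quantified by LC-MS. Hepatocyte-free medium incubations served as negative control; 7-ethoxycoumarin as positive control. Duplicate; CLint per 10^6 cells and t1/2.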

The subject of data set [16] is Rattus norvegicus. The data set can be described thus: In vivo inhibition of PI3Kalpha Sprague-Dawley rat assessed as increase in plasma glucose concentration at 5 mg/kg, po measured after 8 hrs by glucoseoxidase-peroxide coupled colorimetric assay. Type of data set: functional, organism-based. A digest of the protocol:
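Male Sprague Dawley rats dosed orally at 5 mg/kg; plasma insulin and glucose followed over time against vehicle, n = 3, mean ± SEM.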

Data set [17] in a line: AUC (0 to 8 hrs) in C57BL/6J mouse brain at 10 mg/kg, po administered as single dose by mass spectrometry based UHPLC analysis. Also on record: time < 8 hr, route oral, dose 10 mg/kg. It counts as ADME, organism-based. A digest of the protocol: as §2
A short description of data set [18]: Toxicity in Balb/c nude mouse assessed as change in body weight at 100 mg/kg, po administered once daily for 14 days measured for 7 days starting from post last dose. Type of data set: organism-based. The conditions noted are these: in vivo, 504 h, time 21 day.
Data set [19] addresses T2, Serine/threonine-protein kinase mTOR. In words: Binding affinity to wild-type human partial length MTOR (L1382 to W2549 residues) expressed in HEK293 cells measured after 1 hr by Kinomescan method. It counts as cell-based. A digest of the protocol: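 Compound given as an 11-point threefold series from 30 μM, in technical duplicate. Kd from a Hill fit with slope fixed at −1.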

The structures appear in SMILES notation. Activity calls are given as the source filed them. No cut-off for these calls is given here.

Regarding `C[C@@H]1COCCN1c1nc(-c2cnc(N)cc2C(F)F)nc(N2[C@H](C)COC[C@@H]2C)n1`, the half-life in [1] was 144 min. Further, the peak level in [2] (Cmax) was 1830 ng/mL. In addition, the CL/F (as a rule, clearance divided by bioavailability, as obtained after extravascular dosing) in [3] was 56.6 mL/min/kg. In [4], this compound had an AUC at 96 h of 3050 ng·h/mL. This compound registered an AUC in data set [5] of 3689 ng·h/g. The inhibition entry in data set [6] and in [16] was “inactive” each time. In addition, the Tmax in [7] and in [9] was 30 min throughout. In data set [8], the remaining at 3 h, 5 µM stood at 44%. In addition, the Activity result in [10] and in data set [18] was “Non-Toxic” in each case. Also, the AUC(0-t) (as a rule, exposure summed from dosing to a finite time, without extrapolation to infinity) at 8 h amounted to 17100 ng·h/mL in [11], 2430 ng·h/mL in [14] and 4650 ng·h/mL in data set [17]. In addition, the remaining at 1 h, 1 µM in data set [12] worked out at 45.1%. In [13], the inhibitory constant (Ki) (commonly a dissociation constant, usually derived from enzyme kinetics or from competition with a known ligand) turned out to be 3.6 nM. For the same compound, the hepatocyte CLint at 5 µM in data set [15] came to 5.3 µL/min/1e6 cells. In addition, in data set [19], the Kd (in general, the concentration at which binding is half-saturated) turned out to be 0.67 nM.

Regarding `C[C@@H]1COCCN1c1nc(-c2cnc(N)cc2C(F)F)nc(N2CCOCC2(C)C)n1`, the remaining at 1 h, 1 µM in data set [12] amounted to 1.9%. The Ki in data set [13] came out at 4.7 nM. In data set [19], this compound returned a Kd of 0.88 nM.
